A short description of test [1]: Displacement of [3H]-(+)-MK-801 from PCP binding site of NMDA receptor in pig brain cortex membranes after 120 mins by solid scintillation counting. In kind it is cell membranes, Sus scrofa. In short, it runs like this:
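Pig brain cortex membranes (about 100 µg protein) incubated with 2 nM [3H]-(+)-MK-801 and test compound at 10^-5 to 10^-9 mol/L (final) in 5 mM TRIS/1 mM EDTA, pH 7.5, at rt with shaking. Nonspecific binding defined with 10 µM unlabeled (+)-MK-801. Filtration, melted solid scintillator, [3H] counting. Duplicates. IC50 by non-linear regression, converted to Ki via Cheng-Prusoff (Kd 2.26 nM). Mean ± SEM of three experiments.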
A general note: Loss of bound radioactivity is the signal in a displacement assay; it reports binding, not function.

The species entered for a further test is Sus scrofa. The test is described as follows: Displacement of [3H]-(+)-MK-801 from PCP binding site of NMDA receptor in pig brain cortex membranes at 1 uM after 120 mins by solid scintillation counting relative to control. It counts as cell membranes. In short, it runs like this:
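Single 1 µM test concentration: inhibition (%) of 2 nM [3H]-(+)-MK-801 binding to pig brain cortex membranes (about 100 µg protein). Buffer was 5 mM TRIS/1 mM EDTA, pH 7.5, at rt. Nonspecific binding defined with 10 µM unlabeled (+)-MK-801. Bound radioactivity collected by filtration and counted by solid scintillation.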

Test [2] has as its target T1, Sigma intracellular receptor 2 (Rattus norvegicus, UniProt Q5U3Y7).
T1 sequence (Q5U3Y7 whole entry): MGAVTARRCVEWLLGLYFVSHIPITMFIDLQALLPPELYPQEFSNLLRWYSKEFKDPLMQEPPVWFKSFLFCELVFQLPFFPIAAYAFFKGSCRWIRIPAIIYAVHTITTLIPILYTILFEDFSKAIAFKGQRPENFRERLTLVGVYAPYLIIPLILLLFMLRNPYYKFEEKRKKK
Description: Displacement of [3H]-di-o-tolylguanidine from sigma2 receptor in rat liver membranes incubated for 120 mins by scintillation counting method. In kind it is cell membranes, Membrane.

Test [3] addresses Sigma non-opioid intracellular receptor 1 (Cavia porcellus, UniProt Q60492). The test is described as follows: Displacement of [3H]-(+)-pentazocine from sigma1 receptor in guinea pig brain cortex membrane after 120 mins by scintillation counting method. In kind it is cell membranes.
For test [4], the target named is Glutamate NMDA receptor; GRIN1/GRIN2B (Homo sapiens, UniProt Q05586+Q13224). Description: Displacement of [3H]-ifenprodil from GluN1a/GluN2B (unknown origin) expressed in L(tk-) cell membranes after 120 mins by scintillation counting analysis.
Sequence of Glutamate NMDA receptor; GRIN1/GRIN2B (Q13224 whole entry, other chains not shown): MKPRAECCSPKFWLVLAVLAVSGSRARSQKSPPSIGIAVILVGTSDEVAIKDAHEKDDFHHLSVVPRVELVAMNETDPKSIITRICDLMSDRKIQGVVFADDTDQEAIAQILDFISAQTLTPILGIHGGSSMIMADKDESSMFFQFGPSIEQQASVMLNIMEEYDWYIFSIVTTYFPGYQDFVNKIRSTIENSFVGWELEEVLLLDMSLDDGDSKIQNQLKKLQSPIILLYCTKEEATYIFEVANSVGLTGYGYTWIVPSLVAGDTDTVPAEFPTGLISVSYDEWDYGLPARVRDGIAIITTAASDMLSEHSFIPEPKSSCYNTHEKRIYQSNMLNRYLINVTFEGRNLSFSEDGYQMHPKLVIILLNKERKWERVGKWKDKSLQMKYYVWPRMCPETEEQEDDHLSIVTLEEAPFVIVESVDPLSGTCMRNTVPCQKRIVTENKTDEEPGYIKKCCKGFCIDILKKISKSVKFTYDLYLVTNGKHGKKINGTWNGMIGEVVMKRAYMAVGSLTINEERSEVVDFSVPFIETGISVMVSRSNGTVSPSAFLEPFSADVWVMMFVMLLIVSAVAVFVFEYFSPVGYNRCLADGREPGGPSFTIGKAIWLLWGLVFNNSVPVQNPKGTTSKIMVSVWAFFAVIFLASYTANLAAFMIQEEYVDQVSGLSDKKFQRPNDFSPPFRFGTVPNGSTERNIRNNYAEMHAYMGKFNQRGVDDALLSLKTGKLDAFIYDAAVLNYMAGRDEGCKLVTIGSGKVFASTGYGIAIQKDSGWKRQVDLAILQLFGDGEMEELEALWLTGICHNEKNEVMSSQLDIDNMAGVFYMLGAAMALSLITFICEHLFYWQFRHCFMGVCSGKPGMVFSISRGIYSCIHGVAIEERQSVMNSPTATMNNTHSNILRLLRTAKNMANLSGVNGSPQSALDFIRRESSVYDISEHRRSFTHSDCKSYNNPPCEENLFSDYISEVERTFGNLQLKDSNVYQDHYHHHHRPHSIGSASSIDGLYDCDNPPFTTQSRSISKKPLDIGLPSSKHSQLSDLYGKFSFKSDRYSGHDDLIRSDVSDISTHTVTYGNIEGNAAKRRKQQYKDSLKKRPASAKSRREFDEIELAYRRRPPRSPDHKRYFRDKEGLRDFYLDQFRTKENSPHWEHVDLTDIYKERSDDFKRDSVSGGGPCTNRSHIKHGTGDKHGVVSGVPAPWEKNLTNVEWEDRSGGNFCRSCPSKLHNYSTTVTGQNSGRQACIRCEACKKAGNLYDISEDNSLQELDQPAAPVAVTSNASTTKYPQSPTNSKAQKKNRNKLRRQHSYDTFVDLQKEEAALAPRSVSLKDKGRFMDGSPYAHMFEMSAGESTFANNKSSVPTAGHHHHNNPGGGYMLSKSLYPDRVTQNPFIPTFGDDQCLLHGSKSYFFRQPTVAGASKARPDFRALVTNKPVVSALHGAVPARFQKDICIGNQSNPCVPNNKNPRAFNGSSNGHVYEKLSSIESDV

Sequence of Sigma non-opioid intracellular receptor 1 (Q60492 whole entry): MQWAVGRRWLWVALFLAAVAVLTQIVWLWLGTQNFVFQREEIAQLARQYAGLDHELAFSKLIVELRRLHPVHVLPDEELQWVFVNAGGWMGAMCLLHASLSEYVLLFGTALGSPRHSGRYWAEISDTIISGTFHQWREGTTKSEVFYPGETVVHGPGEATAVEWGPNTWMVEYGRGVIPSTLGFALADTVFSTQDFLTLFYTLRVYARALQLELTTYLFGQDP

The IC50 is the concentration needed to halve the response being measured. A word on the inhibition: it is the percentage by which the read-out fell short of the control. A higher inhibition goes with a response far below the control. As usually defined, the Ki is the equilibrium dissociation constant of an inhibitor or competing ligand from its target. A higher Ki goes with lower affinity. On to `CN(CCCCc1ccccc1)C1CCc2cccnc2CC1` (stereo not given), for which the IC50 in test [1] was above 1000 nM. In addition, the inhibition in the test listed under Sus scrofa stood at 5%. Moreover, the Ki worked out at 115 nM in test [2], 263 nM in test [3] and 477 nM in test [4].
The corresponding values for `CN(CCCc1ccccc1)C1CCc2cccnc2CC1` (stereo not given) are above 1000 nM, 0%, 68 nM, 261 nM and 445 nM.
The corresponding values for `c1ccc(CCCNC2CCc3cccnc3CC2)cc1` (stereo not given) are above 1000 nM, 10%, 276 nM, 992 nM and 302 nM.
The corresponding values for `c1ccc(CCCCNC2CCc3cccnc3CC2)cc1` (stereo not given) are above 1000 nM, 8%, 68 nM, 214 nM and 149 nM.
`c1ccc(CNC2CCc3cccnc3CC2)cc1` (stereo not given) displayed an IC50 in test [1] above 1000 nM. Further, in the test listed under Sus scrofa, the inhibition was 0%. Moreover, the Ki in test [2] is 490 nM; in test [3], 942 nM; in test [4], above 1000 nM.
